The whole screen tested about 2,500 compounds, of which about 460 (18%) were called active. These entries were drawn from the full list. Unmarked numbers belong to inactive results.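 The calls were made as follows: active = mean activation above a cutoff of low control average plus 3 SD from the earlier screen (cut at about 12% in these data); inactive = the rest.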
test: IANBD-channel fluorescence artefacts in buffer – biochemical, artefact control for cardiac RTF calcium sensitizer project, confirmation (AID 504382); conditions: IANBD fluorescence interference counterscreen, EC20 Ca2+, at 7.2 µM, stronger effect = higher value, scaled: EC20 calcium 0, EC100 calcium 100
Outline: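 Medium: MOPS/KCl/MgCl2/EGTA/NTA/DTT buffer, pH 7.2 | Reagent: EC20 calcium, 0.472 mM | Compound dosing: 7.2 µM single dose | Times: 15 min compound exposure at 25 °C | Signal: Fluorescence, 480/540 nm | Measure: Interference relative to controls | Repeats: Triplicate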

Compound | fluorescence artifact activation
N#Cc1c(NCCCO)nc(-c2ccccc2)c2c1CCCC2 | 4.04%
COc1cc(/C=C(\C#N)c2nc3ccccc3o2)ccc1O | 0.62%
CCOC(=O)/C(C#N)=C\c1ccc(N2CCN(C/C=C/c3ccccc3)CC2)cc1 | 0.17%
CC(C)(C)OC(=O)N1CCC(Cc2cc(-c3cccnc3)no2)(C(=O)O)CC1 | 3.74%
CCOC(=O)N1CCC(Nc2cccc(SC)c2)CC1 | 97.8% (active)
O=C1CCC[C@@H]2Cc3nc4ccc(O)cc4cc3[C@@H]3CCN1[C@H]23 | 1.03%
COc1ccc(/C=C2\Oc3cc(OCC(=O)N4CCC[C@H]4C(=O)O)ccc3C2=O)c(OC)c1 | 5.17%
CCCCCCc1cc2cc(-c3nnc(-c4ccccc4)o3)c(=O)oc2cc1O | 0.03%
CCOc1ccc(NC(=O)/C(C#N)=C\c2ccc(N3CCCC3)c(C)c2)cc1 | 0.15%
S=C(Nc1ccc(Cl)cc1)N(CCCN1CCOCC1)Cc1ccco1 | 0.04%
COc1ccc(O)c(/C=C2/SC(=S)N(Cc3ccccc3)C2=O)c1 | 0.17%
CCN(CC)c1ccc(/C=C(\C#N)C(=O)NCc2ccccc2)cc1 | 13.8% (active)
CC1=CC(=C(C#N)C#N)C=C(C)N1Cc1ccc(Cl)cc1 | 10.8%
COC(=O)CCN(C(=O)c1ccc([N+](=O)[O-])cc1)c1ccccn1 | 4.76%
COc1ccc(NC(=O)CNS(=O)(=O)c2cccs2)cc1 | -0.02%
CC1CN(c2ccc(NS(=O)(=O)c3ccccc3)cc2C(=O)O)CC(C)O1 (stereo not given) | 31.9% (active)
CC(=O)Nc1ccc(SCC(=O)NNC(=O)CN(C)S(=O)(=O)c2ccc(C)cc2)cc1 | 70.4% (active)
CN1CCCC(OC(=O)c2ccccc2Br)C1 (stereo not given) | 20.7% (active)
CCOC(=O)c1c(C(C)(C)C)oc2ccc(OCC#N)cc12 | 0.48%
O=[n+]1c2c(n([O-])c3cc(F)c(N4CCCC4)cc31)CCC2 | 18.6% (active)
N=c1n(Cc2ccccc2)c2ccccc2n1CC(O)c1ccco1 (stereo not given) | 7.18%
CC/C(=C/c1sc2ccccc2[n+]1CC)SC | 2.16%
COc1cc(/C=C2\SC(=Nc3ccccc3)NC2=O)cc(Cl)c1O | 0.21%

Compound | fluorescence artifact activation
COc1ccc(C(=O)Nn2cnc3scc(-c4cccs4)c3c2=O)c(O)c1 | 7.33%
O=C(Nc1ccc2c(c1)OCO2)c1ccc2c(c1)OCO2 | 8.95%
CC1(C)C([N+](=O)[O-])C(c2ccc(F)cc2)NC(c2ccc(F)cc2)C1[N+](=O)[O-] (stereo not given) | -0.04%
CN1C(=O)/C(=C/C=C2\SCCN2C)OC1=S | 1.7%
COc1ccc(NC(=O)CCN2CCCC2)c(OC)c1 | 27.4% (active)
O=C(c1ccccc1)c1ccc(O)cc1O | 24.9% (active)
Cc1ccc(CNC(=O)CCn2cc(-c3ccc(C)cc3)nc2-c2ccncc2)cc1 | 18.1% (active)
CCCCN=C1N/C(=C\c2ccco2)C(=O)N1c1ccccc1 | 78.2% (active)
Cc1noc(C)c1NC(=O)N(C)C[C@H]1Oc2c(NS(=O)(=O)c3cccs3)cccc2C(=O)N([C@H](C)CO)C[C@@H]1C | -0.07%
COC(=O)c1c(=O)n(O)c2ccc(OC)cc2[n+]1[O-] | 0.04%
CSc1nc2c(c(=O)[nH]c(=O)n2C)n1CCCc1ccccc1 | 0.1%
CCn1cc(/C=C/c2cc[n+](C)cc2)c2ccccc21 | 0.09%
Oc1ccc2ccccc2c1C=NCc1cn2ccsc2n1 | -0.01%
Cc1onc(-c2ccccc2Cl)c1C(=O)N(Cc1ccc(N(C)C)cc1)C(C)C | 2.44%
CC(Oc1ccc(S(=O)(=O)N2CCCC2)cc1[N+](=O)[O-])C(=O)N(C)c1ccccc1 (stereo not given) | 0.2%
N#C/C(=C/c1ccc(-c2ccccc2)o1)c1nc(-c2cccs2)cs1 | 19.2% (active)
Cc1ccc(S(=O)(=O)N2CCOCC2)cc1NC(=O)CSc1nccn1C | 0.07%
Nc1cccc(N2C(=O)c3cccc4c(N)ccc(c34)C2=O)c1 | 0.16%
CN1/C(=C\C=C2/SC(=S)N(CC(=O)O)C2=O)C(C)(C)c2ccccc21 | 0.11%
Cc1ccc(C)c(C2=NNC(=O)CC2)c1 | 0.16%
Cc1ccccc1-n1c(SCc2c(C)noc2C)nnc1-c1cccnc1 | 0.05%
Cc1ccc(SCC(=O)OCC(=O)NCc2cccs2)cc1 | 2.52%
